One assay deals with Bacillus subtilis. In words: Antibacterial activity against Bacillus subtilis was determined. It counts as functional.
Assay [1] has as its target DNA polymerase III PolC-type (Bacillus subtilis (strain 168), UniProt P13267). Put plainly: Inhibitory activity against DNA polymerase IIIC from Bacillus subtilis was determined. Put shortly: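 Homogeneous recombinant B. subtilis pol IIIC, 0.025-0.06 units, added to buffered Mg²⁺/DTT/glycerol mix with dATP, dCTP, dTTP, [³H]dTTP and activated calf thymus DNA, no dGTP ("truncated" assay). Compound serial dilutions in DMSO added before enzyme. 10 min at 30 °C, TCA-pyrophosphate stop, acid-precipitated DNA filtered and scintillation counted. Apparent Ki read directly; duplicates.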

In assay [2] the test system is Enterococcus faecalis. Put plainly: Antibacterial activity against Enterococcus faecalis was determined. It counts as functional. The gist of the method:
(§1)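 MIC by broth microdilution. Log-phase cultures in Luria broth, seeded at (3-7) × 10⁵ CFU/mL stocks. Compound from DMSO stock, 2-fold serial dilutions giving five concentrations from 20 to 1.25 µg/mL, final 1% DMSO, with untreated and DMSO controls. Duplicate assays, 37 °C for 16 to 24 h, growth read as OD 600 nm. MIC is the averaged lowest concentration preventing growth.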

Assay [3] has as its system Enterococcus faecalis. Put plainly: Antibacterial activity against vancomycin-resistant strain of Enterococcus faecalis(VRE) was determined. It counts as functional. The gist of the method: as §1
Another assay relates to Enterococcus faecium. Put plainly: Antibacterial activity against Enterococcus faecium was determined. It counts as functional, enterococcus fecium. The gist of the method:
(§2)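 Broth microdilution MIC. Log-phase cultures grown in Luria broth; wells seeded from stocks at (3-7) × 10⁵ CFU/mL. DMSO stocks diluted 2-fold to five concentrations, 20 to 1.25 µg/mL, plus untreated control; 1% DMSO final in all wells. Duplicate assays, 37 °C for 16 to 24 h, growth read as OD600. MIC taken as lowest concentration preventing growth, averaged.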

In the next assay the test system is Escherichia coli. In words: Antibacterial activity against Escherichia coli was determined. It counts as functional. Put shortly:
as §2

The test system of assay [4] is Staphylococcus aureus. In words: Antibacterial activity against Staphylococcus aureus was determined. The format is functional.
Assay [5] has as its system Staphylococcus aureus. Put plainly: Antibacterial activity against Staphylococcus aureus(smith) was determined. It counts as functional.
In assay [6] the test system is Staphylococcus aureus. Put plainly: Antibacterial activity against methicillin-resistant strain of Staphylococcus aureus(MRSA B42876) was determined. It counts as functional. The gist of the method:
as §1

pKi: −log10 of the molar value. ≈ marks a conversion by molar mass, not a printed value. Where only a bound is given, the exact number is not on record here.

DNA polymerase III PolC-type, sequence (P13267 whole entry, the tested form may be a part): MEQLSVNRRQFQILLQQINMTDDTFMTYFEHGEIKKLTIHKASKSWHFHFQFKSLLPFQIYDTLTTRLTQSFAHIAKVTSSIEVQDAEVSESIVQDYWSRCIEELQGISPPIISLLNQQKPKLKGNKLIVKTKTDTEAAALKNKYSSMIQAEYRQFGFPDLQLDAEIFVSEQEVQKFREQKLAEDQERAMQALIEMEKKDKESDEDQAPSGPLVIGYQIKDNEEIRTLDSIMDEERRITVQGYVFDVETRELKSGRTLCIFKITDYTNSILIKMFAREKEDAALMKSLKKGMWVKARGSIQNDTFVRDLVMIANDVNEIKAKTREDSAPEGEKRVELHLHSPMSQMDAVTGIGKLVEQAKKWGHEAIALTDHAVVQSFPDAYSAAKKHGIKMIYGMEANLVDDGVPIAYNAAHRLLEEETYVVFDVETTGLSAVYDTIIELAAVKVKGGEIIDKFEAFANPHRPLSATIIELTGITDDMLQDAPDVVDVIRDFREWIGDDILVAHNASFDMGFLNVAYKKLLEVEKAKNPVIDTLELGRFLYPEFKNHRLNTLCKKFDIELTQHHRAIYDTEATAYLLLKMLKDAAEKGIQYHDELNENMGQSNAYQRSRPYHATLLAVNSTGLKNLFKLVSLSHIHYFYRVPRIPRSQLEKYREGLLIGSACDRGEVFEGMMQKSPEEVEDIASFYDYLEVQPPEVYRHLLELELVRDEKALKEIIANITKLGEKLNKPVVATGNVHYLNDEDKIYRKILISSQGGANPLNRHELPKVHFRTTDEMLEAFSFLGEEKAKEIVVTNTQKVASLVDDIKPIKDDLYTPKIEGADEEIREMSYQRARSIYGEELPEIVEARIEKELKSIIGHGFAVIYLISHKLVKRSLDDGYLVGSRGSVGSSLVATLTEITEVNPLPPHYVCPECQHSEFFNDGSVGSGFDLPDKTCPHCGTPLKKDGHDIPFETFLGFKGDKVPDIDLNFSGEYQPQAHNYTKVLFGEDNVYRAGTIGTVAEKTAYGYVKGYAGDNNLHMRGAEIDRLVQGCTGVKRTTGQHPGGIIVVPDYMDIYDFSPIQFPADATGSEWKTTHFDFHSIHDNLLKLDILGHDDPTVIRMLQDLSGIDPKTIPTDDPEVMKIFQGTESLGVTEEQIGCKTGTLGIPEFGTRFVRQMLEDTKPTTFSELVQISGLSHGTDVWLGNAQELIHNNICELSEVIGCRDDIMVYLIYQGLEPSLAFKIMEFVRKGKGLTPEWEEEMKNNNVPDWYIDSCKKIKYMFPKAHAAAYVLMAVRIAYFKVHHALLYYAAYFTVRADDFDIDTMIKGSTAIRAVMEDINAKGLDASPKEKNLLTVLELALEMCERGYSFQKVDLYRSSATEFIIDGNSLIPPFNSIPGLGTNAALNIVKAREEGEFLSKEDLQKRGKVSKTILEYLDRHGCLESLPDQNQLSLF

With `COCCCCn1c(=O)cc(Nc2ccc(C)c(Br)c2)[nH]c1=O`, the minimal inhibitory concentration (MIC) (in general, the lowest concentration that inhibits growth of the organism) against Bacillus subtilis was 2.5 µg/mL (≈ 6.54 µM); in the assay with Enterococcus faecalis [2], 5 µg/mL (≈ 13.1 µM); against Enterococcus faecalis [3], 2.5 µg/mL (≈ 6.54 µM); in the assay on Enterococcus faecium, 5 µg/mL (≈ 13.1 µM); in the assay with Escherichia coli, above 20 µg/mL; with Staphylococcus aureus [4], 5 µg/mL (≈ 13.1 µM). Besides, the MIC in the assay with Staphylococcus aureus [5] came to 2.5 µg/mL (≈ 6.54 µM); with Staphylococcus aureus [6] it was 5 µg/mL (≈ 13.1 µM). Further, the negative-log Ki (pKi) (in general, the negative decadic logarithm of the Ki, by convention in mol/L) in assay [1] is 6.89.

With `COCCCCn1c(=O)cc(Nc2ccc(C)c(C)c2)[nH]c1=O`, the MIC against Bacillus subtilis is 2.5 µg/mL (≈ 7.88 µM); with Enterococcus faecalis [2] it was 10 µg/mL (≈ 31.5 µM); in the assay on Enterococcus faecalis [3] it was 10 µg/mL (≈ 31.5 µM); in the assay with Enterococcus faecium it was 20 µg/mL (≈ 63 µM); against Escherichia coli, above 20 µg/mL; in the assay on Staphylococcus aureus [4] it was 20 µg/mL (≈ 63 µM). Moreover, the MIC with Staphylococcus aureus [5] and in the assay with Staphylococcus aureus [6] was 10 µg/mL (≈ 31.5 µM) throughout. Besides, the negative-log Ki (pKi) in assay [1] is 6.26.

`CCc1cc(Nc2cc(=O)n(CCCCN3CCC(O)(c4ccccc4)CC3)c(=O)[nH]2)ccc1C`: the MIC was 20 µg/mL (≈ 42 µM) with Bacillus subtilis; 20 µg/mL (≈ 42 µM) with Enterococcus faecalis [2]; 10 µg/mL (≈ 21 µM) with Enterococcus faecalis [3]; 10 µg/mL (≈ 21 µM) in the assay with Enterococcus faecium; above 20 µg/mL in the assay with Escherichia coli; 20 µg/mL (≈ 42 µM) in the assay on Staphylococcus aureus [4]. Besides, the minimum inhibitory concentration (MIC) against Staphylococcus aureus [5] and against Staphylococcus aureus [6] was 20 µg/mL (≈ 42 µM) throughout. The molecule also showed a pKi in assay [1] of 7.17.

With `CCOC1CN(CCCCn2c(=O)cc(Nc3ccc(C)c(CC)c3)[nH]c2=O)CCO1` (configuration not stated), the minimum inhibitory concentration (MIC) is 2.5 µg/mL (≈ 5.81 µM) against Bacillus subtilis; 10 µg/mL (≈ 23.2 µM) against Enterococcus faecalis [2]; 10 µg/mL (≈ 23.2 µM) against Enterococcus faecalis [3]; 20 µg/mL (≈ 46.5 µM) in the assay with Enterococcus faecium; above 20 µg/mL in the assay with Escherichia coli; 10 µg/mL (≈ 23.2 µM) in the assay on Staphylococcus aureus [4]. The MIC in the assay on Staphylococcus aureus [5] and in the assay on Staphylococcus aureus [6] was 20 µg/mL (≈ 46.5 µM) each time. For the same molecule, the pKi in assay [1] was 7.37.

Turning to `C=C(C)c1cc(Nc2cc(=O)n(CCCCOC)c(=O)[nH]2)ccc1C`, the minimal inhibitory concentration (MIC) with Bacillus subtilis is 2.5 µg/mL (≈ 7.28 µM); with Enterococcus faecalis [2] it was 20 µg/mL (≈ 58.2 µM); with Enterococcus faecalis [3] it was 20 µg/mL (≈ 58.2 µM); against Enterococcus faecium, 20 µg/mL (≈ 58.2 µM); in the assay with Escherichia coli, above 20 µg/mL; in the assay with Staphylococcus aureus [4], 20 µg/mL (≈ 58.2 µM). The MIC is 10 µg/mL (≈ 29.1 µM) in the assay on Staphylococcus aureus [5] and above 20 µg/mL with Staphylococcus aureus [6]. Also, the negative logarithm of the Ki (pKi) in assay [1] was 6.25.

Regarding `COCCCCn1c(=O)cc(NCc2ccc(Cl)c(Cl)c2)[nH]c1=O`, the minimum inhibitory concentration (MIC) against Bacillus subtilis was 3.75 µg/mL (≈ 10.1 µM); with Enterococcus faecalis [2], 5 µg/mL (≈ 13.4 µM); with Enterococcus faecalis [3], 5 µg/mL (≈ 13.4 µM); with Enterococcus faecium it was 5 µg/mL (≈ 13.4 µM); against Escherichia coli it was above 20 µg/mL; in the assay on Staphylococcus aureus [4], 10 µg/mL (≈ 26.9 µM). For the same molecule, the MIC worked out at 5 µg/mL (≈ 13.4 µM) against Staphylococcus aureus [5] and 20 µg/mL (≈ 53.7 µM) with Staphylococcus aureus [6]. Further, the pKi in assay [1] is 7.10.

Regarding `Cc1ccc(Nc2cc(=O)n(CCCCO)c(=O)[nH]2)cc1I`, the minimum inhibitory concentration (MIC) against Bacillus subtilis is 5 µg/mL (≈ 12 µM); with Enterococcus faecalis [2], 5 µg/mL (≈ 12 µM); against Enterococcus faecalis [3], 2.5 µg/mL (≈ 6.02 µM); against Enterococcus faecium, 5 µg/mL (≈ 12 µM); with Escherichia coli it was above 20 µg/mL; against Staphylococcus aureus [4], 10 µg/mL (≈ 24.1 µM). Besides, the MIC in the assay on Staphylococcus aureus [5] and in the assay on Staphylococcus aureus [6] was 5 µg/mL (≈ 12 µM) each time. The pKi in assay [1] is 7.17.

Regarding `CCc1cc(Nc2cc(=O)n(CCCCN=[N+]=[N-])c(=O)[nH]2)ccc1C`, the MIC against Bacillus subtilis was below 1.25 µg/mL; with Enterococcus faecalis [2], 5 µg/mL (≈ 14.6 µM); against Enterococcus faecalis [3] it was 2.5 µg/mL (≈ 7.3 µM); against Enterococcus faecium, below 1.25 µg/mL; in the assay on Escherichia coli it was above 20 µg/mL; against Staphylococcus aureus [4], 2.5 µg/mL (≈ 7.3 µM). For the same molecule, the figures for the minimum inhibitory concentration (MIC) in the assay with Staphylococcus aureus [5] and in the assay with Staphylococcus aureus [6] were 2.5 µg/mL (≈ 7.3 µM) and above 20 µg/mL, respectively. The same molecule showed a pKi in [1] of 6.92.

(Values after ChEMBL document CHEMBL1144871, “Synthesis of substituted 6-anilinouracils and their inhibition of DNA polymerase IIIC and Gram-positive bacterial growth” (J Med Chem, 2003).)
